# Measurements pooled from the literature.
# DCLK3: Serine/threonine-protein kinase DCLK3 (DCLK3, Homo sapiens, UniProt Q9C098)
# mraY: mraY (Staphylococcus aureus, UniProt Q2FZ93)
Compound,target,assay,test system,setting,endpoint,result
COc1ccc2oc(-c3ccc4nc(N)oc4c3)c/c(=N\c3ccccc3NC(=O)CCN)c2c1,"Testis-specific serine/threonine-protein kinase 1 (TSSK1B, Homo sapiens, UniProt Q9BXA7)",binding,,1 µM,remaining binding,100%
C[C@]1(O)CCCN(c2nc(Nc3ccc(S(=O)(=O)N[C@H]4CC[C@H](CN5CCN(c6ccc(C7CCC(=O)NC7=O)cc6F)CC5)CC4)cc3Cl)ncc2C(F)(F)F)C1 (stereo partly drawn),"Aurora kinase C (AURKC, Homo sapiens, UniProt Q9UQB9)","binding, competition with immobilised ligand",,1 µM,remaining binding,99%
CCN1/C(=C/C(C)=O)Sc2ccc(F)cc21,"B1 bradykinin receptor (BDKRB1, Homo sapiens, UniProt P46663)","ligand displacement, radioligand",,10 µM,inhibition,0%
CNS(=O)(=O)c1ccc(Nc2ncc(C(F)(F)F)c(N3CCC[C@](C)(O)C3)n2)c(C)c1,DCLK3,"binding, competition with immobilised ligand",,1 µM,remaining binding,41%
NC/C(=C\F)COc1cccc(Cn2c(=S)[nH]c(=O)c3[nH]cnc32)c1,"Melatonin receptor type 1A (MTNR1A, Homo sapiens, UniProt P48039)","ligand displacement, radioligand",,10 µM,inhibition,< 50%
C[C@]1(O)CCCN(c2nc(Nc3ccc(S(=O)(=O)N[C@H]4CC[C@H](CN5CCN(c6ccc(C7CCC(=O)NC7=O)cc6F)CC5)CC4)cc3F)ncc2C(F)(F)F)C1 (stereo partly drawn),DCLK3,"binding, competition with immobilised ligand",,1 µM,remaining binding,43%
CSCC[C@H](NC(C)=O)C(=O)N[C@@H](CC(=O)O)C(=O)N[C@@H](Cc1ccccc1)C(N)=O,"Gastrin/cholecystokinin type B receptor (CCKBR, Homo sapiens, UniProt P32239)","β-arrestin recruitment, agonist",HTLA,,Emax,38.1%
C[C@H](NC(=O)C(=O)Nc1ccccc1C(C)(C)C)C(=O)N[C@@H](CC(=O)O)C(=O)COc1c(F)c(F)cc(F)c1F,"Caspase-4 (CASP4, Homo sapiens, UniProt P49662)","enzyme activity, inhibitor",,,kinact/KI,19200 M⁻¹ s⁻¹
CCCCCCC#Cc1cncc(-c2nnc(SCc3ccc(Cl)cc3)n2CCCN)c1,mraY,"cell-free assay, inhibitor",,250 µM,inhibition,34%
CCCCC(=O)Nc1ccc(-c2ccc3ncn(CCC)c(=O)c3c2)cn1,"Serine/threonine-protein kinase SIK1 (SIK1, Homo sapiens, UniProt P57059)","binding, competition with immobilised ligand",,0.5 µM,remaining binding,79%
Cc1cc(-c2ccnc3[nH]cc(F)c23)cc(F)c1[C@@]1(O)[C@H](C)CN(C2CCS(=O)(=O)CC2)C[C@@H]1C,"Rho-associated protein kinase 1 (ROCK1, Homo sapiens, UniProt Q13464)","enzyme activity, inhibitor",,15 nM,remaining activity,31.3%
CCCCCCC#Cc1cncc(-c2nnc(SCc3ccc([N+](=O)[O-])o3)n2CCO)c1,mraY,"cell-free assay, inhibitor",,250 µM,inhibition,61%
C1=C/COCc2cc(ccc2OCCN2CCCC2)Nc2nccc(n2)-c2cccc(c2)COC/1,"Receptor-type tyrosine-protein kinase FLT3 (FLT3, Homo sapiens, UniProt P36888, R834Q)",binding,,0.1 µM,remaining binding,17%
CCCCCCC#Cc1cncc(-c2nnc(SCc3ccc([N+](=O)[O-])cc3)n2CCCN)c1,mraY,"cell-free assay, inhibitor",,250 µM,inhibition,82%
Cc1cc(S(=O)(=O)N[C@H]2CC[C@H](CN3CCN(c4ccc(C5CCC(=O)NC5=O)cc4F)CC3)CC2)ccc1Nc1ncc(C(F)(F)F)c(N2CCC[C@](C)(O)C2)n1 (stereo partly drawn),DCLK3,"binding, competition with immobilised ligand",,1 µM,remaining binding,28%
